# Starred links: 1 amine or outer side, 2 acyl side, 3 side chain; linkers in the order of their positions; H or OH if unused. Non-standard residues stand in square brackets, D forms with d. Residues, ends and D or L forms follow the SMILES beside them. *: point of attachment. 2Nal = N[C@@H](Cc1ccc2ccccc2c1)C(=O)O; Cyclopropanecarbonyl = O=C(C1CC1)*; NHPhenethyl = c1ccc(CCN*)cc1; Isovaleryl = CC(C)CC(=O)*; Isobutyryl = CC(C)C(=O)*; CO = O=C([*:1])[*:2]; NHBn = c1ccc(CN*)cc1; Propionyl = CCC(=O)*; Butyryl = CCCC(=O)*; NHPh = c1ccc(N*)cc1; Moc = COC(=O)*; For = O=C*
# Molecular target: T1, DCN1-like protein 1 (Homo sapiens, UniProt Q96GG9)
# T1 sequence (Q96GG9 whole entry, the tested form may be a part): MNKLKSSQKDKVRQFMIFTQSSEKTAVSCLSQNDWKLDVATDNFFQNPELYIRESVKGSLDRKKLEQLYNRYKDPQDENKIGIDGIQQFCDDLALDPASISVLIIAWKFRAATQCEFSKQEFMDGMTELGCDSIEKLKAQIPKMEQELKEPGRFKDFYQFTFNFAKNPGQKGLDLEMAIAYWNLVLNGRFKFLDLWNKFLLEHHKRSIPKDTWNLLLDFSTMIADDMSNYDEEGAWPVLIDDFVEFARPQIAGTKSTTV
# Test: Displacement of (S)-N1-((19S,22S)-26-Amino-19-carbamoyl-1-(3',6'-dihydroxy-3-oxo-3H-spiro[isobenzofuran-1,9'-xanthen]-5-yl)-1,13,21-trioxo-5,8,11-trioxa-2,14,20-triazahexacosan-22-yl)-2-((2S,5S,8S,11S,14S,17S,20S,23S,26S)-2-(3-amino-3-oxopropyl)-5,20-bis(4-aminobutyl)-14-benzyl-23-((S)-sec-butyl)-11-(hydroxymethyl)-8,17-diisobutyl-26-(naphthalen-2-ylmethyl)-4,7,10,13,16,19,22,25,28-nonaoxo-3,6,9,12,15,18,21,24,27-nonaazanonacosanamido)pentanediamide from recombinant N-terminal His6-tagged human DCN1 (58 to 259 residues) expressed in Escherichia coli Rosetta2 cells after 30 mins by fluorescence polarization assay
SMILES,IC50 [nM],Ki [nM]
CC[C@H](C)[C@H](NC(=O)[C@H](Cc1ccc2ccccc2c1)NC(=O)C(C)C)C(=O)N[C@@H](CCCCN)C(=O)N[C@@H](CC(C)C)C(N)=O (Isobutyryl-[2Nal]IKL-NH2),16500,3500
CC[C@H](C)[C@H](NC(=O)[C@H](Cc1ccc2ccccc2c1)NC(=O)C1CC1)C(=O)N[C@@H](CCCCN)C(=O)N[C@@H](CC(C)C)C(N)=O (Cyclopropanecarbonyl-[2Nal]IKL-NH2),25100,5400
CCC(=O)N[C@@H](Cc1nc2ccc(Cl)cc2s1)C(=O)N[C@H](C(=O)N[C@@H](CCCCN)C(=O)NC(c1ccccc1)c1ccccc1)C1CCCC1,132,< 50
CCC(=O)N[C@@H](Cc1ccc2ccccc2c1)C(=O)N[C@H](C(=O)N[C@@H](CCCCN)C(=O)N[C@@H]1CCc2ccccc21)[C@@H](C)CC,–,160
CCC(=O)N[C@@H](Cc1ccc2ccccc2c1)C(=O)N[C@H](C(=O)N[C@@H](CCCCN)C(=O)N[C@@H](CC(C)C)C(N)=O)[C@@H](C)CC (Propionyl-[2Nal]IKL-NH2),5200,1100
CC[C@H](C)[C@H](NC(=O)[C@H](Cc1ccc2ccccc2c1)NC(=O)CC(C)C)C(=O)N[C@@H](CCCCN)C(=O)N[C@@H](CC(C)C)C(N)=O (Isovaleryl-[2Nal]IKL-NH2),> 20000,–
CCCC(=O)N[C@@H](Cc1ccc2ccccc2c1)C(=O)N[C@H](C(=O)N[C@@H](CCCCN)C(=O)N[C@@H](CC(C)C)C(N)=O)[C@@H](C)CC (Butyryl-[2Nal]IKL-NH2),37000,8000
CCC(=O)N[C@@H](Cc1ccc2ccccc2c1)C(=O)N[C@H](C(=O)N[C@@H](CCCCN)C(=O)NC(c1ccccc1)c1ccccc1)C1CCCCC1,613,97.3
CCC(=O)N[C@@H](Cc1nc2ccc(F)cc2s1)C(=O)N[C@H](C(=O)N[C@@H](CCCCN)C(=O)NC(c1ccccc1)c1ccccc1)C1CCCC1,–,54.4
CCC(=O)N[C@@H](Cc1ccc2ccccc2c1)C(=O)N[C@@H](CC1CCCCC1)C(=O)N[C@@H](CCCCN)C(=O)NC(c1ccccc1)c1ccccc1,368,44.3
CCC(=O)N[C@@H](Cc1ccc2ccccc2c1)C(=O)N[C@H](C(=O)N[C@@H](CCCCN)C(=O)NC(c1ccccc1)c1ccccc1)C1CCCC1,330,36.3
CCC(=O)N[C@@H](Cc1ccc2ccccc2c1)C(=O)N[C@H](C(=O)N[C@@H](CCCCN)C(=O)N[C@@H]1CCCc2ccccc21)[C@@H](C)CC,550,84
CCC(=O)N[C@@H](Cc1ccc2ccccc2c1)C(=O)N[C@@H](Cc1cccs1)C(=O)N[C@@H](CCCCN)C(=O)NC(c1ccccc1)c1ccccc1,–,174
CCC(=O)N[C@@H](Cc1ccc2ccccc2c1)C(=O)N[C@H](C(=O)N[C@@H](CCCCN)C(=O)NC(c1ccccc1)c1ccccc1)[C@@H](C)CC,–,97
CCC(=O)N[C@@H](Cc1ccc2ccccc2c1)C(=O)N[C@@H](CC(C)(C)C)C(=O)N[C@@H](CCCCN)C(=O)NC(c1ccccc1)c1ccccc1,–,42.9
CCC(=O)N[C@@H](Cc1ccc2ccccc2c1)C(=O)N[C@H](C(=O)N[C@@H](CCCCN)C(=O)N[C@H]1CCc2ccccc21)[C@@H](C)CC,–,380

SMILES,IC50 [nM],Ki [nM]
CCC(=O)N[C@@H](Cc1ccc2ccccc2c1)C(=O)N[C@H](C(=O)N[C@@H](CCCCN)C(=O)NCc1ccccc1)[C@@H](C)CC (Propionyl-[2Nal]-Ile-Lys-NHBn),–,810
CC[C@H](C)[C@H](NC(=O)[C@H](Cc1ccc2ccccc2c1)NC(C)=O)C(=O)N[C@@H](CCCCN)C(=O)N[C@@H](CC(C)C)C(N)=O (Ac-[2Nal]IKL-NH2),16800,3600
CC[C@H](C)[C@H](NC(=O)[C@H](Cc1ccc2ccccc2c1)NC=O)C(=O)N[C@@H](CCCCN)C(=O)N[C@@H](CC(C)C)C(N)=O (For-[2Nal]IKL-NH2),128000,27500
CCC(=O)N[C@@H](Cc1ccc2ccccc2c1)C(=O)N[C@H](C(=O)N[C@@H](CCCCN)C(=O)N[C@H]1CCCc2ccccc21)[C@@H](C)CC,–,140
CCC(=O)N[C@@H](Cc1ccc2ccccc2c1)C(=O)N[C@H](C(=O)N[C@@H](CCCCN)C(=O)NCCc1ccccc1)[C@@H](C)CC (Propionyl-[2Nal]-Ile-Lys-NHPhenethyl),10800,2500
CC[C@H](C)[C@H](NC(=O)[C@H](Cc1ccc2ccccc2c1)NC(=O)NC)C(=O)N[C@@H](CCCCN)C(=O)N[C@@H](CC(C)C)C(N)=O ({NHMe-CO}-[2Nal]IKL-NH2),18500,4000
CCC(=O)N[C@@H](Cc1ccc2ccccc2c1)C(=O)N[C@@H](CC(F)(F)F)C(=O)N[C@@H](CCCCN)C(=O)NC(c1ccccc1)c1ccccc1,3270,672
CC[C@H](C)[C@H](NC(=O)[C@H](CCSC)NC(C)=O)C(=O)N[C@@H](CCCCN)C(=O)N[C@@H](CC(C)C)C(N)=O (Ac-MIKL-NH2),599000,130000
CCC(=O)N[C@@H](Cc1ccc2ccccc2c1)C(=O)N[C@H](C(=O)N[C@@H](CCCCN)C(=O)Nc1ccccc1)[C@@H](C)CC (Propionyl-[2Nal]-Ile-Lys-NHPh),34900,7500
CCC(=O)N[C@@H](Cc1nc2cc(F)ccc2s1)C(=O)N[C@H](C(=O)N[C@@H](CCCCN)C(=O)NC(c1ccccc1)c1ccccc1)C1CCCC1,–,224
CCC(=O)N[C@@H](Cc1nc2cc(Cl)ccc2s1)C(=O)N[C@H](C(=O)N[C@@H](CCCCN)C(=O)NC(c1ccccc1)c1ccccc1)C1CCCC1,–,88.6
CC[C@H](C)[C@H](NC(=O)[C@H](Cc1ccc2ccccc2c1)NC(=O)OC)C(=O)N[C@@H](CCCCN)C(=O)N[C@@H](CC(C)C)C(N)=O (Moc-[2Nal]IKL-NH2),> 50000,–
CCC(=O)N[C@@H](Cc1nc2c(F)cccc2s1)C(=O)N[C@H](C(=O)N[C@@H](CCCCN)C(=O)NC(c1ccccc1)c1ccccc1)C1CCCC1,4920,1030
CC[C@H](C)[C@H](NC(=O)[C@@H](N)Cc1ccc2ccccc2c1)C(=O)N[C@@H](CCCCN)C(=O)N[C@@H](CC(C)C)C(N)=O (H-[2Nal]IKL-NH2),> 100000,–
CCC(=O)N[C@@H](Cc1nc2ccccc2s1)C(=O)N[C@H](C(=O)N[C@@H](CCCCN)C(=O)NC(c1ccccc1)c1ccccc1)C1CCCC1,–,50.7

# Molecular target: T1, DCN1-like protein 1
# Test: Binding affinity to biotin labeled recombinant N-terminal His6-tagged human DCN1 (58 to 259 residues) expressed in Escherichia coli Rosetta2 cells by biolayer interferometry analysis
# Outline: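 Recombinant human DCN1 (58–259) was biotinylated at a 1:1 molar ratio in PBS for 2 h at 4 °C, dialyzed, then loaded on super streptavidin sensors from a 10 μg/mL solution. Blocked streptavidin sensors served as reference.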
row,SMILES,Kd [nM]
1,CCC(=O)N[C@@H](Cc1nc2ccc(Cl)cc2s1)C(=O)N[C@H](C(=O)N[C@@H](CCCCN)C(=O)N[C@@H]1CCOc2ccccc21)C1CCCC1,4.1
2,CCC(=O)N[C@@H](Cc1nc2ccc(Cl)cc2s1)C(=O)N[C@H](C(=O)N[C@@H](CCCCN)C(=O)NC(c1ccccc1)c1ccccc1)C1CCCC1,8.1
3,CCC(=O)N[C@@H](Cc1nc2ccc(F)cc2s1)C(=O)N[C@H](C(=O)N[C@@H](CCCCN)C(=O)NC(c1ccccc1)c1ccccc1)C1CCCC1,37
4,CCC(=O)N[C@@H](Cc1ccc2ccccc2c1)C(=O)N[C@H](C(=O)N[C@@H](CCCCN)C(=O)NC(c1ccccc1)c1ccccc1)C1CCCC1,56.4
5,CCC(=O)N[C@@H](Cc1nc2ccc(Cl)cc2s1)C(=O)N[C@H](C(=O)N[C@@H](CCCCN(C)C)C(=O)N[C@@H]1CCOc2ccccc21)C1CCCC1,5.7
6,CCC(=O)N[C@@H](Cc1nc2ccc(Cl)cc2s1)C(=O)N[C@H](C(=O)N[C@@H](CCCCN)C(=O)N[C@@H]1CCCc2ccccc21)C1CCCC1,8.3
7,CCC(=O)N[C@@H](Cc1nc2ccccc2s1)C(=O)N[C@H](C(=O)N[C@@H](CCCCN)C(=O)NC(c1ccccc1)c1ccccc1)C1CCCC1,31.8

# Source: ChEMBL document CHEMBL4118105, “High-Affinity Peptidomimetic Inhibitors of the DCN1-UBC12 Protein-Protein Interaction” (J Med Chem, 2018)
